Source: ChEMBL document CHEMBL1799971, “Bivalent dopamine D2 receptor ligands: synthesis and binding properties” (J Med Chem, 2011)
Active and inactive are the calls of the source. The rule behind the calls is not given here.

Experiments:
Homo sapiens = species on record: Homo sapiens; assay: Selectivity ratio of Ki for human D4.4 receptor to Ki for human D3 receptor
D(2) dopamine receptor [1] = biological target: T1, D(2) dopamine receptor (Homo sapiens, UniProt P14416); assay: Displacement of [3H]spiperone from human D2short receptor expressed in CHO cells; format: cell-based
T1 sequence (P14416 whole entry): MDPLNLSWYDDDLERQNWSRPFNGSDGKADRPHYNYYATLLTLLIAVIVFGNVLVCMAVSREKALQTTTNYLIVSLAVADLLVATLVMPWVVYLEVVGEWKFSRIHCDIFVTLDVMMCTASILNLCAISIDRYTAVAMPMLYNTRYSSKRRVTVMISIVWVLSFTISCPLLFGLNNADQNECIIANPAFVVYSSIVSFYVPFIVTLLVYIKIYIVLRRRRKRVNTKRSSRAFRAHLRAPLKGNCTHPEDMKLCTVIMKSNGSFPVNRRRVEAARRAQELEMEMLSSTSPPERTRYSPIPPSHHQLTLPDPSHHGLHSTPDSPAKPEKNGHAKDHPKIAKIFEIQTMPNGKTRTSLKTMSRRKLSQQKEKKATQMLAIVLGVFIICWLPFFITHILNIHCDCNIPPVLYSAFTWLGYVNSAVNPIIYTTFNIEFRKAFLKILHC

D(1A) dopamine receptor = D(1A) dopamine receptor (Sus scrofa, UniProt P50130); assay: Displacement of [3H]SCH23390 from D1 receptor from porcine cerebral cortex homogenates; format: tissue-based
D(1A) dopamine receptor, sequence (P50130 whole entry): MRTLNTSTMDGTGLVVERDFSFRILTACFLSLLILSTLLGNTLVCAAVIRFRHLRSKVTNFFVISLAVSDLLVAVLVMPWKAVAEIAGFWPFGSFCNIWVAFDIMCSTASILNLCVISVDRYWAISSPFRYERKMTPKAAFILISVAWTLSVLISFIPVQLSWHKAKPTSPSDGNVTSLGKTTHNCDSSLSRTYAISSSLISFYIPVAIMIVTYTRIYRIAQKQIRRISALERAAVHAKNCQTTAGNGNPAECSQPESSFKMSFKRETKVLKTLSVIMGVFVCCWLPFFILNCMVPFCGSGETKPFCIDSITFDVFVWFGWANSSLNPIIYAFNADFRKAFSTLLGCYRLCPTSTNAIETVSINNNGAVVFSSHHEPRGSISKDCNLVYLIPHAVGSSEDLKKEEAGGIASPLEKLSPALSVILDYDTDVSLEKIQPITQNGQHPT
In short: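 Porcine cerebral cortex homogenate membranes at 40–60 μg/mL protein (Lowry, BSA standard). Competition curves were fitted to a sigmoid by nonlinear regression, with log EC50 and Hill coefficient as free parameters.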

D(3) dopamine receptor = D(3) dopamine receptor (Homo sapiens, UniProt P35462); assay: Displacement of [3H]spiperone from human D3 receptor expressed in CHO cells; format: cell-based
D(3) dopamine receptor, sequence (P35462 whole entry): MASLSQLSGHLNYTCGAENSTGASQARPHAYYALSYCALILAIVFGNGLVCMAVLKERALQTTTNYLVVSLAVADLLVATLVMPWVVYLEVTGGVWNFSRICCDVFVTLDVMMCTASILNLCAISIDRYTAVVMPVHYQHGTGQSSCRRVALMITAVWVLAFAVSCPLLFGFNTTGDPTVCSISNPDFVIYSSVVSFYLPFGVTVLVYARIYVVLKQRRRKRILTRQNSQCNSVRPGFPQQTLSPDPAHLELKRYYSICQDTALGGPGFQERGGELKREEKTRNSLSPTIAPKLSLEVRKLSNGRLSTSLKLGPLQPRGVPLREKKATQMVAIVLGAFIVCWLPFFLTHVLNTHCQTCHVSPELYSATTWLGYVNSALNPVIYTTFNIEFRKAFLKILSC

D(2) dopamine receptor [2] = biological target: T1, D(2) dopamine receptor; assay: Displacement of [3H]spiperone from human D2long receptor expressed in CHO cells
D(4) dopamine receptor = biological target: T2, D(4) dopamine receptor (Homo sapiens, UniProt P21917); assay: Displacement of [3H]spiperone from human D4.4 receptor expressed in CHO cells; format: cell-based
T2 sequence (P21917 whole entry): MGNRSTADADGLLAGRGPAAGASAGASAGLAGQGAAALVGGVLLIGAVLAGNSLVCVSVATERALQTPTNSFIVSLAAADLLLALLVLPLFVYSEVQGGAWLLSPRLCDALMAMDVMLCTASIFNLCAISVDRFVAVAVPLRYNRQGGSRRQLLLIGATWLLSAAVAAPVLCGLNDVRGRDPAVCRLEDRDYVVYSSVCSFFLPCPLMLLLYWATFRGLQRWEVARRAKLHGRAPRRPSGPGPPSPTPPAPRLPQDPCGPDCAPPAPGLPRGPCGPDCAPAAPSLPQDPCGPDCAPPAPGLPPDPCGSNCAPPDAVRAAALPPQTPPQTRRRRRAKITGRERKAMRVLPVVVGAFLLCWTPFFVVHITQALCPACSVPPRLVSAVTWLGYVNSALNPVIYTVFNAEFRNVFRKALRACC

D(2) dopamine receptor [3] = biological target: T1, D(2) dopamine receptor; assay: Displacement of [3H]spiperone from human D2short receptor expressed in CHO cells in presence of 100 mM sodium chloride; format: cell-based
In short: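 Buffer was 50 mM Tris, 1.0 mM EDTA, 5.0 mM MgCl2, 100 μg/mL bacitracin and 5 μg/mL soybean trypsin inhibitor, pH 7.4, plus NaCl at a final 100 mM. Curves were fitted by sigmoidal nonlinear regression with a free Hill coefficient.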

D(2) dopamine receptor [4] = biological target: T1, D(2) dopamine receptor; assay: Displacement of [3H]spiperone from human D2 receptor expressed in CHO cells assessed as dissociation half life; format: cell-based
D(2) dopamine receptor [5] = biological target: T1, D(2) dopamine receptor; assay: Antagonist activity at human D2long receptor expressed in CHO10001 cells assessed as inhibition of agonist-stimulated [3H]thymidine incorporation into cells by mitogenesis assay; format: functional, cell-based

Ratio Ki (Homo sapiens) | Ki (D(2) dopamine receptor [1]) [nM] | Ki (D(1A) dopamine receptor) [nM] | Ki (D(3) dopamine receptor) [nM] | Ki (D(2) dopamine receptor [2]) [nM] | Ki (D(4) dopamine receptor) [nM] | Ki (D(2) dopamine receptor [3]) [nM] | T1/2 (D(2) dopamine receptor [4]) [h] | inhibition (D(2) dopamine receptor [5]) | SMILES
80 | 70 | 2300 | 320 | 63 | 3.3 | – | – | – | CCCCn1cc(COc2ccc(CN3CCN(c4ccccc4OC)CC3)cc2OC)nn1
5 | 25 | 210 | 31 | 16 | 5.4 | – | – | – | COc1cc(CN2CCN(c3ccccc3OC)CC2)ccc1OCc1cn(CCCCCCCCn2cc(COc3ccc(CN4CCN(c5ccccc5OC)CC4)cc3OC)nn2)nn1
– | 32 | 400 | 230 | 36 | 14 | – | – | – | CCCc1cn(CCCCCCCCn2cc(CCCOc3ccc(CN4CCN(c5ccccc5OC)CC4)cc3OC)nn2)nn1
– | 3.7 | 220 | 61 | 2.8 | 12 | – | – | – | COc1cc(CN2CCN(c3ccccc3OC)CC2)ccc1OCCCc1cn(CCOCCOCCn2cc(CCCOc3ccc(CN4CCN(c5ccccc5OC)CC4)cc3OC)nn2)nn1
– | 8.2 | 300 | 74 | 17 | 11 | – | – | – | COc1cc(CN2CCN(c3ccccc3OC)CC2)ccc1OCCCCc1cn(CCCCCCCCCCn2cc(CCCCOc3ccc(CN4CCN(c5ccccc5OC)CC4)cc3OC)nn2)nn1
– | 3.4 | 390 | 36 | 3.3 | 6.8 | – | – | – | COc1cc(CN2CCN(c3ccccc3OC)CC2)ccc1OCc1cn(CCOCCOCCn2cc(COc3ccc(CN4CCN(c5ccccc5OC)CC4)cc3OC)nn2)nn1
– | – | 480 | – | – | 19 | – | – | – | COc1cc(CN2CCN(c3ccccc3OC)CC2)ccc1OCCCc1cn(CCCCCCCCn2cc(CCCOc3ccc(CN4CCN(C5CCCCC5)CC4)cc3OC)nn2)nn1
– | – | 980 | – | – | 12 | – | – | – | COc1cc(CN2CCN(C)CC2)ccc1OCCCc1cn(CCCCCCCCn2cc(CCCOc3ccc(CN4CCN(c5ccccc5OC)CC4)cc3OC)nn2)nn1
5 | – | 220 | – | – | 15 | 12 | 2.17 | Active | COc1cc(CN2CCN(c3ccccc3OC)CC2)ccc1OCCCc1cn(CCCCCCCCn2cc(CCCOc3ccc(CN4CCN(c5ccccc5OC)CC4)cc3OC)nn2)nn1
– | 17 | 250 | 96 | 23 | 19 | – | – | – | COc1cc(CN2CCN(c3ccccc3OC)CC2)ccc1OCCCc1cn(CCCCCCCCCCn2cc(CCCOc3ccc(CN4CCN(c5ccccc5OC)CC4)cc3OC)nn2)nn1
80 | – | 1500 | – | – | 7.2 | 35 | 2 | Active | CCCCn1cc(CCCOc2ccc(CN3CCN(c4ccccc4OC)CC3)cc2OC)nn1
– | 16 | 870 | 250 | 18 | 6.4 | – | – | – | CCOCCn1cc(CCCOc2ccc(CN3CCN(c4ccccc4OC)CC3)cc2OC)nn1
– | 6.2 | 270 | 72 | 4.8 | 19 | – | – | – | COc1cc(CN2CCN(c3ccccc3OC)CC2)ccc1OCCCc1cn(CCOCCOCCOCCn2cc(CCCOc3ccc(CN4CCN(c5ccccc5OC)CC4)cc3OC)nn2)nn1
– | 67 | 2500 | 590 | 52 | 13 | – | – | – | CCCCn1cc(CCCCOc2ccc(CN3CCN(c4ccccc4OC)CC3)cc2OC)nn1
– | 100 | 3800 | 440 | 68 | 8.4 | – | – | – | CCOCCn1cc(COc2ccc(CN3CCN(c4ccccc4OC)CC3)cc2OC)nn1
